Data reported in ChEMBL document CHEMBL1150295, “Synthesis and receptor binding properties of 2beta-alkynyl and 2beta-(1,2,3-triazol)substituted 3beta-(substituted phenyl)tropane derivatives” (Bioorg Med Chem, 2008).

How the values were obtained:
[1] = target: Sodium-dependent noradrenaline transporter (Homo sapiens, UniProt P23975); assay: Displacement of [3H]nisoxetine from norepinephrine transporter
[2] = target: Sodium-dependent dopamine transporter (Homo sapiens, UniProt Q01959); assay: Displacement of [3H]WIN-35428 from dopamine transporter
Sequence of Sodium-dependent dopamine transporter (Q01959 whole entry): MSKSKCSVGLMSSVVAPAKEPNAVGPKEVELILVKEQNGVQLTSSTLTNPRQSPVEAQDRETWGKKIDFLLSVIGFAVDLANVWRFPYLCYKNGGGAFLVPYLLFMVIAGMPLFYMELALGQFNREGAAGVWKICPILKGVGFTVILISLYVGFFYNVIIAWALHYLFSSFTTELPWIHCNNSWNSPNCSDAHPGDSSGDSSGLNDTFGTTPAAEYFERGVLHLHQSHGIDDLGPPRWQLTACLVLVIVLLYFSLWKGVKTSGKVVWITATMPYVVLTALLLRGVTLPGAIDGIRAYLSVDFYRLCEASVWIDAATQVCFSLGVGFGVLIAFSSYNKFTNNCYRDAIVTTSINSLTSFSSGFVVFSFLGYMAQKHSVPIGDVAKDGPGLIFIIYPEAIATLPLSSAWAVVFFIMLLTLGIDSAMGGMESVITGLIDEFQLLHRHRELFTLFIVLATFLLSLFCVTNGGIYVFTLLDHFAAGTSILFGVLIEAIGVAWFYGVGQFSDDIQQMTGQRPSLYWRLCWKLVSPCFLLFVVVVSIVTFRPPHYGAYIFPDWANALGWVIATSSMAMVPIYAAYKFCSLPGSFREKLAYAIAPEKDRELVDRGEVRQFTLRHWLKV
How it was run: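 Competitive radioligand binding at membrane dopamine transporter; 0.5 nM [3H]WIN35,428 final concentration. Mean ± standard error of three or four experiments, each in triplicate.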

[3] = target: Sodium-dependent serotonin transporter (Homo sapiens, UniProt P31645); assay: Displacement of [3H]paroxetine from serotonin transporter
Sequence of Sodium-dependent serotonin transporter (P31645 whole entry): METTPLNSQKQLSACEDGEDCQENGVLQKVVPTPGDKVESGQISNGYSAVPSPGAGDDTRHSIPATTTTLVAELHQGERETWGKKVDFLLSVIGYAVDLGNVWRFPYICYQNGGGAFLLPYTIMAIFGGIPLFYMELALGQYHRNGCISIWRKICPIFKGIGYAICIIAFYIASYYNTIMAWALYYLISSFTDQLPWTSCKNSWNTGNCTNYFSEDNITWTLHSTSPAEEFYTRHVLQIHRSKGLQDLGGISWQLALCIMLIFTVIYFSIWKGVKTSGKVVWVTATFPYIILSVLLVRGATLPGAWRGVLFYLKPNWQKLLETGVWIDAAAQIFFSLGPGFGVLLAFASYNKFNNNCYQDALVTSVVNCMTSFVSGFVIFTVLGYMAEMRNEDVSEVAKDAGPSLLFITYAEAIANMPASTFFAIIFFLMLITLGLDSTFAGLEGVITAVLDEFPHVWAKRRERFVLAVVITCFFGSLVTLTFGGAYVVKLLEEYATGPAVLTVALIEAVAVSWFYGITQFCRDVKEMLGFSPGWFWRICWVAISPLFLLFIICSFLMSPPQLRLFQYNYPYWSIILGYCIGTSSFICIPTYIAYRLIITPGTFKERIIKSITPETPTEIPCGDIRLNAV

[4] = Selectivity for dopamine transporter over norepinephrine transporter
[5] = Selectivity for dopamine transporter over serotonin transporter

Sequence of Sodium-dependent noradrenaline transporter (P23975 whole entry): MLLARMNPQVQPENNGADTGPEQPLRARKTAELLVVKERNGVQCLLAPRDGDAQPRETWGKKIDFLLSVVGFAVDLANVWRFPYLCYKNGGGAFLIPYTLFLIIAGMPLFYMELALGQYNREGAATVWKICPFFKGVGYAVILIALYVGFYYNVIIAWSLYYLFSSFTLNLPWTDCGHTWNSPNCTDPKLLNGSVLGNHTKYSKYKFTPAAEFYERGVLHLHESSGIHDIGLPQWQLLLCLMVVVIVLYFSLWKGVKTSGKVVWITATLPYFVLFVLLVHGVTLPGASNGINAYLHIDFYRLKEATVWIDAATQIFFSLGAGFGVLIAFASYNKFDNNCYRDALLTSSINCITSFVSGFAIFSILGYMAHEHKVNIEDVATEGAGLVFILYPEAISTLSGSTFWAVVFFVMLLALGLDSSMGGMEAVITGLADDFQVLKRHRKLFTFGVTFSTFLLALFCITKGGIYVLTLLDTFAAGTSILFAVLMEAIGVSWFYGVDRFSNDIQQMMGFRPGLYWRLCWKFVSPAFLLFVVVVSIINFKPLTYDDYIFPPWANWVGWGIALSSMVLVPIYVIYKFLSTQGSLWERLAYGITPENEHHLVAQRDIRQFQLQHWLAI

CN1[C@H]2CC[C@@H]1[C@@H](C#Cc1ccccc1)[C@@H](c1ccc(Cl)cc1)C2
Ki [1]: 14 nM | IC50 [2]: 0.8 nM | Ki [3]: 81 nM

CN1[C@H]2CC[C@@H]1[C@@H](C=C(Br)Br)[C@@H](c1ccc(Cl)cc1)C2
Ki [1]: 3.5 nM | IC50 [2]: 0.32 nM | Ki [3]: 7 nM

CN1[C@H]2CC[C@@H]1[C@@H](C#Cc1ccc(N)cc1)[C@@H](c1ccc(Cl)cc1)C2
Ki [1]: 50 nM | IC50 [2]: 2.2 nM | Ki [3]: 19 nM

Cc1ccc([C@H]2C[C@@H]3CC[C@H]([C@H]2C#Cc2ccccc2)N3C)cc1
Ki [1]: 31 nM | IC50 [2]: 0.8 nM | Ki [3]: 730 nM

Cc1ccc([C@H]2C[C@@H]3CC[C@H]([C@@H]2C=C(Br)Br)N3C)cc1
Ki [1]: 55 nM | IC50 [2]: 3.6 nM | Ki [3]: 252 nM

CN1[C@H]2CC[C@@H]1[C@@H](c1cn(Cc3ccccc3)nn1)[C@@H](c1ccc(Cl)cc1)C2
Ki [1]: 2560 nM | IC50 [2]: 47 nM | Ki [3]: 161 nM

COC(=O)[C@H]1[C@@H](c2ccccc2)C[C@@H]2CC[C@H]1N2C
Ki [1]: 556 nM | IC50 [2]: 23 nM

CN1[C@H]2CC[C@@H]1[C@@H](c1cn(CCN3CCCCC3)nn1)[C@@H](c1ccc(Cl)cc1)C2
Ki [1]: 430 nM | IC50 [2]: 8 nM | Ki [3]: 138 nM

C#C[C@H]1[C@@H](c2ccc(Cl)cc2)C[C@@H]2CC[C@H]1N2C
Ki [1]: 75 nM | IC50 [2]: 3.6 nM | Ki [3]: 18 nM

CN1[C@H]2CC[C@@H]1[C@H](C=C(Br)Br)[C@@H](c1ccc(Cl)cc1)C2
Ki [1]: 49 nM | IC50 [2]: 1.4 nM | Ki [3]: 76 nM

C#C[C@H]1[C@@H](c2ccc(C)cc2)C[C@@H]2CC[C@H]1N2C
Ki [1]: 150 nM | IC50 [2]: 11 nM | Ki [3]: 54 nM

CN1[C@H]2CC[C@@H]1[C@@H](C#Cc1ccc([N+](=O)[O-])cc1)[C@@H](c1ccc(Cl)cc1)C2
Ki [1]: 230 nM | Selectivity ratio [4]: 256 | IC50 [2]: 0.9 nM | Ki [3]: 620 nM | Selectivity ratio [5]: 689

Cc1ccc([C@H]2C[C@@H]3CC[C@H]([C@H]2C=C(Br)Br)N3C)cc1
Ki [1]: 3.4 nM | IC50 [2]: 0.23 nM | Ki [3]: 39 nM
